Source: ChEMBL document CHEMBL1148377, “Identification of novel binding interactions in the development of potent, selective 2-naphthamidine inhibitors of urokinase. Synthesis, structural analysis, and SAR of N-phenyl amide 6-substitution” (J Med Chem, 2004)
Each block holds one molecule with its values, some of them ahead of it.

Columns and labels:
[1] = target: Prothrombin (Homo sapiens, UniProt P00734); assay: Binding affinity against human alpha thrombin.
[2] = target: Tissue-type plasminogen activator (Homo sapiens, UniProt P00750); assay: Binding affinity towards human Tissue type plasminogen activator.
Summary of the method: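 Human tPA (1 μg/mL) was run against S-2288 (H-D-Ile-Pro-Arg-pNA) at 1350 μM in Tris 50 mM/NaCl 0.15 M/0.5% Pluronic F-68 buffer at pH 7.4. Test agents in DMSO spanned 0.01–250 μM. Substrate addition began the reaction, and p-nitroaniline formation at 405 nm was followed for 15 min. Ki derived from percent inhibition and previously determined Km.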

[3] = target: Plasma kallikrein (Homo sapiens, UniProt P03952); assay: Binding affinity against human plasma kallikrein.; format: cell-free
Summary of the method: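 Enzyme: human plasma kallikrein at 100 ng/mL. Substrate: S-2302 (H-D-Pro-Phe-Arg-pNA) at 330 μM. Conditions were pH 7.4, 50 mM Tris/0.15 M NaCl/0.5% Pluronic F-68, with compounds from DMSO at 0.01–250 μM. Substrate addition started each reaction, followed by pNA release at 405 nm over 15 min. Ki was calculated from rate-based percent inhibition using previously established Km.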

[4] = target: Plasminogen (Homo sapiens, UniProt P00747); assay: Binding affinity towards human plasmin.
Summary of the method: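 Uses human plasmin at 18 nM with S-2251 (H-D-Val-Leu-Lys-pNA) at 360 μM. The buffer was 50 mM Tris/0.15 M NaCl + 0.5% Pluronic F-68, pH 7.4, and compounds were added in DMSO at 0.01–250 μM. After substrate start, absorbance at 405 nm was tracked for 15 min. Percent inhibition came from rates, and Ki from percent inhibition with established Km values.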

[5] = target: Urokinase-type plasminogen activator (Homo sapiens, UniProt P00749)

Chain of Tissue-type plasminogen activator (P00750 whole entry): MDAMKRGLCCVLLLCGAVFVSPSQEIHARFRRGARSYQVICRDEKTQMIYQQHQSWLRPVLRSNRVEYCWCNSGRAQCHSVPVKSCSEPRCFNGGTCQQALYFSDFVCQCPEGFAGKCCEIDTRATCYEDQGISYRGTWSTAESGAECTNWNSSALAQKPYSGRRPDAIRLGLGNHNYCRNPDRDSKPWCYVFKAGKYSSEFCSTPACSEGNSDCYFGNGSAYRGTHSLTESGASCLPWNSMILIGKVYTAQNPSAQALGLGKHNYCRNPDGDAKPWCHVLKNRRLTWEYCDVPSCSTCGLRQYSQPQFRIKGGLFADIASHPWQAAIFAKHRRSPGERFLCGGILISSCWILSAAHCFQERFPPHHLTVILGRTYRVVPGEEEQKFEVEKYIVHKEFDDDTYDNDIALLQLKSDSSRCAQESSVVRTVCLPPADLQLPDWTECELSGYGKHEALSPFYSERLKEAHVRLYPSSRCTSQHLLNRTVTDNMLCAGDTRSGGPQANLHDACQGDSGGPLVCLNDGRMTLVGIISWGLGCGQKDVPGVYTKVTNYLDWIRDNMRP
Chain of Plasma kallikrein (P03952 20-390 limits assumed): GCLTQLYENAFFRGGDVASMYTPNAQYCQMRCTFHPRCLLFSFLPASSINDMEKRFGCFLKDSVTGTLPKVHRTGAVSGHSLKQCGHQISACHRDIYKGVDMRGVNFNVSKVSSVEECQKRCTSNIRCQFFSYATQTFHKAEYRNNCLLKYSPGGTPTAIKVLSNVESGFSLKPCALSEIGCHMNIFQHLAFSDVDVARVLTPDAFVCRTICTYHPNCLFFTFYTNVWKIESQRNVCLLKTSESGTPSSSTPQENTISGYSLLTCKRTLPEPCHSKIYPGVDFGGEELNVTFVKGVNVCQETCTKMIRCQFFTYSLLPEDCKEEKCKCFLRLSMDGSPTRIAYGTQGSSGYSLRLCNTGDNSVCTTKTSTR
Chain of Plasma kallikrein (P03952 391-638 limits assumed): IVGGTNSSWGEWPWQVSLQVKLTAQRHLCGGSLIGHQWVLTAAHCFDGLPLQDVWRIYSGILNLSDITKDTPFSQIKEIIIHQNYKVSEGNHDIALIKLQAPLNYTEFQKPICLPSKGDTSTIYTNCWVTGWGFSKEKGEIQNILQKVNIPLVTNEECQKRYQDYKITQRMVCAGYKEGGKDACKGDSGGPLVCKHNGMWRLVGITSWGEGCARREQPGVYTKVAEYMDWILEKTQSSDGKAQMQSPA
Chain of Plasminogen (P00747 97-580 limits assumed): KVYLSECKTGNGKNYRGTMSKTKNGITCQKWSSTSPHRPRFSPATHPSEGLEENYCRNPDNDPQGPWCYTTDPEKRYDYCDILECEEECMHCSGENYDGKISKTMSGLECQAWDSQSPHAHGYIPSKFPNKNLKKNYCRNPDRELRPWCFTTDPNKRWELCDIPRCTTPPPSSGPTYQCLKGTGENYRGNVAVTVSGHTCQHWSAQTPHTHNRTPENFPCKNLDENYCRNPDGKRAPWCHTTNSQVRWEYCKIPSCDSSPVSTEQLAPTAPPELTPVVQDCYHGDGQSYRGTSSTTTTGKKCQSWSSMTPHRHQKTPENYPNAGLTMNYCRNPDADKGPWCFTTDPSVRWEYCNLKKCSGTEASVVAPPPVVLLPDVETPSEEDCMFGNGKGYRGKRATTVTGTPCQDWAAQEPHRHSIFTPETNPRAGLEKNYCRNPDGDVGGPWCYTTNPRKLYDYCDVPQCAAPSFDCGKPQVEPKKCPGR
Chain of Plasminogen (P00747 581-810 limits assumed): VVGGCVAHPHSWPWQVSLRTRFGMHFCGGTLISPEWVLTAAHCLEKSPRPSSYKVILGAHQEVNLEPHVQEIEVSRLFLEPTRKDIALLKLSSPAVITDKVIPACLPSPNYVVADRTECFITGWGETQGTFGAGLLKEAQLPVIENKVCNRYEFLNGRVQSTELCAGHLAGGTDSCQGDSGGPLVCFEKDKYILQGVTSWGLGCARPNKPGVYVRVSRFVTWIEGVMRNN

Structure (SMILES): N=C(N)c1ccc2ccccc2c1
- Ki [2]: > 100000 nM
- Ki [3]: 22500 nM
- Ki [5]: 5910 nM
- Ki [4]: 51300 nM

Structure (SMILES): N#Cc1ccc2cc(NC(=O)c3ccccc3)ccc2c1
- Ki [1]: 17600 nM
- Ki [2]: > 100000 nM
- Ki [3]: 8000 nM
- Ki [4]: 5560 nM

Structure (SMILES): N=C(N)c1ccc2cc(C(=O)Nc3cccc(CC4CCCC4)c3)ccc2c1
- Ki [5]: 167 nM

Structure (SMILES): N=C(N)c1ccc2cc(C(=O)Nc3cccc(Oc4ccccc4)c3)ccc2c1
- Ki [5]: 517 nM

Structure (SMILES): CN(C(=O)c1ccc2cc(C(=N)N)ccc2c1)c1ccccc1
- Ki [5]: 15500 nM

Structure (SMILES): CC(C)Oc1cc(NC(=O)c2ccc3cc(C(=N)N)ccc3c2)cc(OC(C)C)c1
- Ki [1]: 21700 nM
- Ki [2]: 790 nM
- Ki [3]: 4300 nM
- Ki [5]: 28 nM
- Ki [4]: 1060 nM

Structure (SMILES): N=C(N)c1ccc2cc(C(=O)Nc3cccc(OC4CCCC4)c3)ccc2c1
- Ki [1]: 5580 nM
- Ki [2]: 3390 nM
- Ki [3]: 2720 nM
- Ki [4]: 498 nM

Structure (SMILES): COc1cc(NC(=O)c2ccc3cc(C(=N)N)ccc3c2)cc(OC)c1
- Ki [5]: 139 nM

Structure (SMILES): N=C(N)c1ccc2cc(C(=O)Nc3ccc(C(N)=O)cc3)ccc2c1
- Ki [1]: 2350 nM
- Ki [2]: > 100000 nM
- Ki [3]: 2430 nM
- Ki [5]: 326 nM
- Ki [4]: 1970 nM

Structure (SMILES): CNC(=O)c1ccc2cc(C(=N)N)ccc2c1
- Ki [5]: 8700 nM

Structure (SMILES): [H]/N=C(\N)c1ccc2cc(C(=O)Nc3ccc(CN)cc3)ccc2c1
- Ki [1]: > 100000 nM
- Ki [2]: 58400 nM
- Ki [3]: 7170 nM
- Ki [4]: 16000 nM

Structure (SMILES): CC(C)Oc1cc(NC(=O)c2ccc3cc(C(=N)N)ccc3c2)cc(OC2CCCC2)c1
- Ki [1]: 21600 nM
- Ki [2]: 844 nM
- Ki [3]: 3330 nM
- Ki [5]: 22 nM
- Ki [4]: 966 nM

More lines, now with the values ahead:

- Ki [1]: 5640 nM
- Ki [2]: 31800 nM
- Ki [3]: 2500 nM
- Ki [4]: 1950 nM
Structure (SMILES): N=C(N)c1ccc2cc(C(=O)Nc3ccccc3)ccc2c1

- Ki [5]: 82 nM
Structure (SMILES): CCOc1cccc(NC(=O)c2ccc3cc(C(=N)N)ccc3c2)c1

- Ki [1]: 6440 nM
- Ki [2]: 1650 nM
- Ki [3]: 145 nM
- Ki [4]: 1120 nM
Structure (SMILES): CCC1CNCc2ccc(NC(=O)c3ccc4cc(C(=N)N)ccc4c3)cc21 (stereo not drawn)

- Ki [1]: 4990 nM
- Ki [2]: 1840 nM
- Ki [3]: 436 nM
- Ki [4]: 768 nM
Structure (SMILES): CC(C)C1=NCCc2ccc(NC(=O)c3ccc4cc(C(=N)N)ccc4c3)cc21

- Ki [1]: 7310 nM
- Ki [2]: > 50000 nM
- Ki [3]: 1350 nM
- Ki [5]: 123 nM
- Ki [4]: 1190 nM
Structure (SMILES): CC(C)CC1NCCc2ccc(NC(=O)c3ccc4cc(C(=N)N)ccc4c3)cc21 (stereo not drawn)

- Ki [5]: 233 nM
Structure (SMILES): COc1cccc(NC(=O)c2ccc3cc(C(=N)N)ccc3c2)c1

- Ki [1]: 10200 nM
- Ki [2]: 3950 nM
- Ki [3]: 400 nM
- Ki [5]: 26.5 nM
- Ki [4]: 833 nM
Structure (SMILES): N=C(N)c1ccc2cc(C(=O)Nc3ccc4c(c3)C(C3CCCC3)NCC4)ccc2c1 (stereo not drawn)

- Ki [1]: 35100 nM
- Ki [2]: 8350 nM
- Ki [3]: 2570 nM
- Ki [4]: 3820 nM
Structure (SMILES): N=C(N)c1ccc2cc(C(=O)Nc3ccc(CO)cc3)ccc2c1

- Ki [1]: 3490 nM
- Ki [2]: 2370 nM
- Ki [3]: 1370 nM
- Ki [4]: 554 nM
Structure (SMILES): CC(C)Oc1cccc(NC(=O)c2ccc3cc(C(=N)N)ccc3c2)c1

- Ki [1]: 6920 nM
- Ki [2]: 2320 nM
- Ki [3]: 112 nM
- Ki [4]: 1030 nM
Structure (SMILES): N=C(N)c1ccc2cc(C(=O)Nc3ccc4c(c3)CCNC4)ccc2c1

- Ki [5]: 104 nM
Structure (SMILES): CCC(CC)Oc1cccc(NC(=O)c2ccc3cc(C(=N)N)ccc3c2)c1

- Ki [1]: 43700 nM
- Ki [2]: 83900 nM
- Ki [3]: 18100 nM
- Ki [5]: 736 nM
- Ki [4]: 3870 nM
Structure (SMILES): CCc1ccc(NC(=O)c2ccc3cc(C(=N)N)ccc3c2)cc1

- Ki [1]: 5310 nM
- Ki [2]: 3130 nM
- Ki [3]: 849 nM
- Ki [5]: 35.5 nM
- Ki [4]: 765 nM
Structure (SMILES): N=C(N)c1ccc2cc(C(=O)Nc3ccc4c(c3)C(C3CCCC3)=NCC4)ccc2c1

- Ki [5]: 161 nM
Structure (SMILES): CC(C)CC1=NCCc2ccc(NC(=O)c3ccc4cc(C(=N)N)ccc4c3)cc21

- Ki [1]: 5720 nM
- Ki [2]: 1120 nM
- Ki [3]: 230 nM
- Ki [4]: 631 nM
Structure (SMILES): CC(C)C1NCCc2ccc(NC(=O)c3ccc4cc(C(=N)N)ccc4c3)cc21 (stereo not drawn)
